Results from ChEMBL document CHEMBL6092204, “Synthesis of pyridyl pyrimidine hedgehog signaling pathway inhibitors and their antitumor activity in human pancreatic cancer” (Eur J Med Chem, 2024).
Active and inactive are the calls of the source. The calls are words filed in the database; no cut-off is given here.

Assays:
PANC-1 [1] = assay: Induction of apoptosis in human PANC-1 cells assessed as early apoptotic cells at 10 uM incubated for 48 hrs by Annexin V-FITC/PI staining based flow cytometry (reference value: 1.88 %); type: functional
BXPC-3 [2] = assay: Induction of cell cycle arrest in human BXPC-3 cells assessed as accumulation at G2 phase at 2.5 uM incubated for 48 hrs by PI/RNase staining based flow cytometry (reference value: 8.15 %); type: functional
[3] = target: Protein smoothened (Homo sapiens) (UniProt Q99835); assay: Antagonist activity at Smo (unknown origin) transfected in HEK293T cells incubated for 2 hrs by BODIPY-Cyclopamine based competitive binding assay; type: cell-based; details: filed as antagonist, dose 10-50 nM
Protein smoothened (Homo sapiens), sequence (Q99835 whole entry): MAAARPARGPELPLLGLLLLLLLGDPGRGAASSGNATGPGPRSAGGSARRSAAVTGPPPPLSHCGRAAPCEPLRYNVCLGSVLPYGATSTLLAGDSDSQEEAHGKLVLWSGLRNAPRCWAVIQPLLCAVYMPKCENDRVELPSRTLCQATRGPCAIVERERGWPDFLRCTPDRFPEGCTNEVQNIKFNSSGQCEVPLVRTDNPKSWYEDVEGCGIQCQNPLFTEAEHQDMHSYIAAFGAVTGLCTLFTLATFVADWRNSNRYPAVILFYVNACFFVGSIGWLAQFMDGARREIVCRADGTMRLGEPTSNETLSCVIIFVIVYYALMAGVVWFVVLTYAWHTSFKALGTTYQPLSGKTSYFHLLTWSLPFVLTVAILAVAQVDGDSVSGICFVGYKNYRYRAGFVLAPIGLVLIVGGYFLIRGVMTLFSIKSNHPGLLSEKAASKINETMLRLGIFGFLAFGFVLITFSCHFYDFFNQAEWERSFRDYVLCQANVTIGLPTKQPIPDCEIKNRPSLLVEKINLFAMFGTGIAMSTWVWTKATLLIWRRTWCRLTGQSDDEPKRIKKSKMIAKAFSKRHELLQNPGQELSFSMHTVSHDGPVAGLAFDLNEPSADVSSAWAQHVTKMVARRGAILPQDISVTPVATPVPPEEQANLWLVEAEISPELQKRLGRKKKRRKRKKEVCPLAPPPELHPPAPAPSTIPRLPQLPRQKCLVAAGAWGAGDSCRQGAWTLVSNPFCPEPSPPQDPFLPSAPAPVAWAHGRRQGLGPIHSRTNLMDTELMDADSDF
Method in brief: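 […] cells stably transfected with a Smo plasmid, with expression confirmed by Western blot. Cells (2×10^4/well) were grown 24 h in poly-L-lysine-coated wells, then fixed with 4% paraformaldehyde and DAPI-stained. BODIPY-cyclopamine (100 nM) was added together with test compound for 2 h. Green fluorescence was imaged by fluorescence microscopy.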

PANC-1 [4] = assay: Induction of cell cycle arrest in human PANC-1 cells assessed as accumulation at G1 phase at 5 uM incubated for 48 hrs by PI/RNase staining based flow cytometry (reference value: 82.0 %); type: functional
[5] = Toxicity in BALB/c nude mouse xenografted with human BxPC-3 cells assessed as inflammatory infiltration in lung at 5 to 15 mg/kg, ip qd for 21 days by H and E staining based analysis; details: in vivo, 504 h
BXPC-3 [6] = assay: Induction of apoptosis in human BXPC-3 cells assessed as early apoptotic cells at 5 uM incubated for 48 hrs by Annexin V-FITC/PI staining based flow cytometry (reference value: 1.11 %); type: functional
PANC-1 [7] = assay: Induction of cell cycle arrest in human PANC-1 cells assessed as accumulation at S phase at 10 uM incubated for 48 hrs by PI/RNase staining based flow cytometry (reference value: 7.58 %); type: functional
[8] = Toxicity in BALB/c nude mouse xenografted with human BxPC-3 cells assessed as tissue fibrosis in heart at 5 to 15 mg/kg, ip qd for 21 days by H and E staining based analysis; details: in vivo, 504 h
BXPC-3 [9] = assay: Induction of apoptosis in human BXPC-3 cells assessed as late apoptotic cells at 8 uM incubated for 48 hrs by Annexin V-FITC/PI staining based flow cytometry (reference value: 6.72 %); type: functional
BXPC-3 [10] = assay: Induction of apoptosis in human BXPC-3 cells assessed as early apoptotic cells at 10 uM incubated for 48 hrs by Annexin V-FITC/PI staining based flow cytometry (reference value: 1.11 %); type: functional
PANC-1 [11] = assay: Induction of apoptosis in human PANC-1 cells assessed as late apoptotic cells at 10 uM incubated for 48 hrs by Annexin V-FITC/PI staining based flow cytometry (reference value: 2.74 %); type: functional
PANC-1 [12] = assay: Induction of apoptosis in human PANC-1 cells assessed as early apoptotic cells at 2.5 uM incubated for 48 hrs by Annexin V-FITC/PI staining based flow cytometry (reference value: 1.88 %); type: functional
[13] = Inhibition of Hh signaling pathway in mouse NIH3T3 cells incubated for 48 hrs by Gli luciferase reporter assay; type: cell-based; details: NIH3T3, 48 h
Method in brief: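 Reporter cells were seeded in 96-well plates, incubated overnight, then treated for 48 h. Lysate luciferase activity was measured with a dual-luciferase system, and firefly signal was normalised to Renilla.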

PANC-1 [14] = assay: Induction of apoptosis in human PANC-1 cells assessed as viable cells at 8 uM incubated for 48 hrs by Annexin V-FITC/PI staining based flow cytometry (reference value: 93.2 %); type: functional; details: read-out: Activity
BxPC-3 [15] = assay: Antitumor activity aginst human BxPC-3 cells xenografted in BALB/c nude mouse assessed as decrease in tumor weight at 15 mg/kg, ip qd for 21 days; details: time 21.0 day
[16] = Toxicity in BALB/c nude mouse xenografted with human BxPC-3 cells assessed as inflammatory infiltration in liver at 5 to 15 mg/kg, ip qd for 21 days by H and E staining based analysis; details: in vivo, 504 h
BXPC-3 [17] = assay: Induction of cell cycle arrest in human BXPC-3 cells assessed as accumulation at G2 phase at 10 uM incubated for 48 hrs by PI/RNase staining based flow cytometry (reference value: 8.15 %); type: functional
[18] = Toxicity in BALB/c nude mouse xenografted with human BxPC-3 cells assessed as necrosis in heart at 5 to 15 mg/kg, ip qd for 21 days by H and E staining based analysis; details: in vivo, 504 h
BxPC-3 [19] = assay: Antitumor activity aginst human BxPC-3 cells xenografted in BALB/c nude mouse assessed as tumor growth inhibition at 5 to 15 mg/kg, ip qd for 21 days; details: dose 5-15 mg/kg, time 21.0 day
PANC-1 [20] = assay: Induction of apoptosis in human PANC-1 cells assessed as late apoptotic cells at 2.5 uM incubated for 48 hrs by Annexin V-FITC/PI staining based flow cytometry (reference value: 2.74 %); type: functional
PANC-1 [21] = assay: Induction of cell cycle arrest in human PANC-1 cells assessed as accumulation at G2 phase at 2.5 uM incubated for 48 hrs by PI/RNase staining based flow cytometry (reference value: 5.83 %); type: functional
[22] = Toxicity in BALB/c nude mouse xenografted with human BxPC-3 cells assessed as cellular edema in spleen at 5 to 15 mg/kg, ip qd for 21 days by H and E staining based analysis; details: in vivo, 504 h
PANC-1 [23] = assay: Induction of cell cycle arrest in human PANC-1 cells assessed as accumulation at S phase at 5 uM incubated for 48 hrs by PI/RNase staining based flow cytometry (reference value: 7.58 %); type: functional
BXPC-3 [24] = assay: Induction of apoptosis in human BXPC-3 cells assessed as late apoptotic cells at 10 uM incubated for 48 hrs by Annexin V-FITC/PI staining based flow cytometry (reference value: 6.72 %); type: functional
PANC-1 [25] = assay: Induction of cell cycle arrest in human PANC-1 cells assessed as accumulation at G2 phase at 10 uM incubated for 48 hrs by PI/RNase staining based flow cytometry (reference value: 5.83 %); type: functional
BXPC-3 [26] = assay: Induction of cell cycle arrest in human BXPC-3 cells assessed as accumulation at G2 phase at 5 uM incubated for 48 hrs by PI/RNase staining based flow cytometry (reference value: 8.15 %); type: functional
BXPC-3 [27] = assay: Antiproliferative activity against human BXPC-3 cells assessed as inhibition of cell viability incubated for 48 hrs by MTT assay; type: functional, cell-based; details: BXPC-3, 48 h
Method in brief: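 Cells in log phase were seeded at 8,000-10,000/well and allowed to adhere overnight at 37 °C, 5% CO2. Compound from DMSO stock, diluted in medium, was applied for 48 h; controls got drug-free medium, blanks held medium only. MTT (5 mg/mL stock) 4 h, formazan dissolved in DMSO, A490 read. Viability was blank-corrected against untreated cells; IC50 came from a fitted curve; three separate experiments.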

CN(C)Cc1ccc(NC(=O)c2ccc(Nc3nccc(-c4cccnc4)n3)cc2)cc1
Activity (PANC-1 [1]): 4.09% | Activity (BXPC-3 [2]): 11.3% | Activity [3]: Dose-dependent-effect; Exhibited Fluorescence Quenching Activity Similar To Compound 1 | Activity (PANC-1 [4]): 84.2% | Activity [5]: Non-toxic | Activity (BXPC-3 [6]): 2.71% | Activity (PANC-1 [7]): 10.5% | Activity [8]: Non-toxic | Activity (BXPC-3 [9]): 12.3% | Activity (BXPC-3 [10]): 1.86% | Activity (PANC-1 [11]): 22.3% | Activity (PANC-1 [12]): 1.97% | IC50 [13]: 2.7 nM | viability at 8 µM (PANC-1 [14]): 85.9% | Activity (BxPC-3 [15]): Active | Activity [16]: Non-toxic | Activity (BXPC-3 [17]): 2.98% | Activity [18]: Non-toxic | inhibition (BxPC-3 [19]): Active | Activity (PANC-1 [20]): 5.12% | Activity (PANC-1 [21]): 7.2% | Activity [22]: Non-toxic | Activity (PANC-1 [23]): 8.18% | Activity (BXPC-3 [24]): 24% | Activity (PANC-1 [25]): 12.2% | Activity (BXPC-3 [26]): 12.5% | IC50 (BXPC-3 [27]): 3570 nM
